# According to ChEMBL document CHEMBL1125435, “Synthesis and biological activity of open-chain analogues of 5,6,7,8-tetrahydrofolic acid--potential antitumor agents” (J Med Chem, 1992):
# Key:
# MCF7 = assay: In vitro inhibition of growth of MCF-7 human breast adenocarcinoma using 72 hours continuous exposure; type: functional, cell-based
# In short: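 ATCC MCF-7 cells grown in RPMI 1640 with 10 nM calcium leucovorin as folate source, 10% dialyzed fetal calf serum, penicillin, streptomycin and sodium pyruvate (110 μg/mL). Cells seeded at 15000/well, preincubated 24 h at 37 °C, then exposed 72 h (37 °C, 5% CO2), triplicate per concentration. Growth read by MTT reduction, formazan dissolved in DMSO, A570 (reference 750 nm), against a cell-number standard curve.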
# MOLT-4 [1] = assay: Compound was evaluated for inhibition of [3H]methotrexate uptake into MOLT-4 cells; type: functional, cell-based; conditions: Homo sapiens
# MOLT-4 [2] = assay: In vitro inhibitory activity against MOLT-4 T-cell leukemia cell AICAR transformylase; type: functional, cell-based, Homo sapiens; conditions: for IC50: Homo sapiens, MOLT-4
# [3] = molecular target: GAR transformylase (Sus scrofa); assay: In vitro inhibition of hog liver GAR transformylase with (6R)-10-formyl-FH4 as cofactor
Structure (SMILES),IC50 (MCF7),IC50 (MOLT-4 [1]),IC50 (MOLT-4 [2]),Inhibition (MOLT-4 [2]),IC50 [3]
COc1cc(C(=O)NC(CCC(=O)O)C(=O)O)ccc1NCCCc1c(N)nc(N)nc1O (stereo unspecified),5000 nM,1000 nM,,,
Nc1nc(O)c2c(n1)NCC(CCc1ccc(C(=O)NC(CCC(=O)O)C(=O)O)cc1)C2 (stereo unspecified),18 nM,1500 nM,,,
Nc1nc(N)c(CCCCNc2ccc(C(=O)NC(CCC(=O)O)C(=O)O)cc2)c(O)n1 (stereo unspecified),5000 nM,1500 nM,,,
Nc1nc(N)c(CCCNc2ccc(C(=O)NC(CCC(=O)O)C(=O)O)cc2F)c(O)n1 (stereo unspecified),63 nM,1000 nM,133000 nM,,
Cc1cc(C(=O)NC(CCC(=O)O)C(=O)O)ccc1NCCCc1c(N)nc(N)nc1O (stereo unspecified),250 nM,1300 nM,,,
Nc1nc(N)c(CCCNc2ccc(C(=O)NC(CCC(=O)O)C(=O)O)c(F)c2)c(O)n1 (stereo unspecified),33 nM,700 nM,79300 nM,,
Nc1nc(N)c(CCCSc2ccc(C(=O)NC(CCC(=O)O)C(=O)O)cc2)c(O)n1 (stereo unspecified),23 nM,800 nM,25800 nM,,
Nc1ncnc(O)c1CCCNc1ccc(C(=O)NC(CCC(=O)O)C(=O)O)cc1 (stereo unspecified),> 50000 nM,2000 nM,,26%,
Nc1nc(N)c(CCCNc2ccc(C(=O)N[C@@H](CCC(=O)O)C(=O)O)cc2)c(O)n1,,1200 nM,,,3000 nM
Nc1nc(N)c(CCCOc2ccc(C(=O)NC(CCC(=O)O)C(=O)O)cc2)c(O)n1 (stereo unspecified),85 nM,1100 nM,,,
Nc1nc(N)c(CCCCc2ccc(C(=O)N[C@@H](CCC(=O)O)C(=O)O)cc2)c(=O)[nH]1 [DIDEAZAACYCLOTETRAHYDROFOLIC ACID],61 nM,900 nM,,,
Nc1nnc(C2CCN(c3ccc(C(=O)NC(CCC(=O)O)C(=O)O)cc3)C2=O)c(O)n1 (stereo unspecified),> 100000 nM,> 100000 nM,,,
Nc1nc(N)c(CCCNc2ccc(C(=O)NC(CCC(=O)O)C(=O)O)c(Cl)c2)c(O)n1 (stereo unspecified),115 nM,700 nM,182000 nM,,
